Columns and labels:
recombinant human MAGL = molecular target: T1, recombinant human MAGL (Homo sapiens, UniProt Q99685); assay type: biochemical; conditions: 2AG substrate
T1 sequence (Q99685 1-303): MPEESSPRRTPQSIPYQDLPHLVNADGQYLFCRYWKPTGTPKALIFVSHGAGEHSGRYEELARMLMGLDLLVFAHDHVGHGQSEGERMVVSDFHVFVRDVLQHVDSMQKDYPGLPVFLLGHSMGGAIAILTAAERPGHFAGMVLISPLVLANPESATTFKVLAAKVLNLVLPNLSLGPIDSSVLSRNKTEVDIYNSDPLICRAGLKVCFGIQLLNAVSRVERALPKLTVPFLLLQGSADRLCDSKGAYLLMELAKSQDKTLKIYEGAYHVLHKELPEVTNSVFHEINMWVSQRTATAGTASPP

THP1 foam cells = assay: Endogenous 2AG produced by cholesterol-loaded THP1 macrophages; assay type: cell-based, human; conditions: 24 h
recombinant human CES1 = molecular target: T2, recombinant human CES1 (Homo sapiens, UniProt P23141); assay type: biochemical; conditions: 2AG substrate
T2 sequence (P23141 18-567): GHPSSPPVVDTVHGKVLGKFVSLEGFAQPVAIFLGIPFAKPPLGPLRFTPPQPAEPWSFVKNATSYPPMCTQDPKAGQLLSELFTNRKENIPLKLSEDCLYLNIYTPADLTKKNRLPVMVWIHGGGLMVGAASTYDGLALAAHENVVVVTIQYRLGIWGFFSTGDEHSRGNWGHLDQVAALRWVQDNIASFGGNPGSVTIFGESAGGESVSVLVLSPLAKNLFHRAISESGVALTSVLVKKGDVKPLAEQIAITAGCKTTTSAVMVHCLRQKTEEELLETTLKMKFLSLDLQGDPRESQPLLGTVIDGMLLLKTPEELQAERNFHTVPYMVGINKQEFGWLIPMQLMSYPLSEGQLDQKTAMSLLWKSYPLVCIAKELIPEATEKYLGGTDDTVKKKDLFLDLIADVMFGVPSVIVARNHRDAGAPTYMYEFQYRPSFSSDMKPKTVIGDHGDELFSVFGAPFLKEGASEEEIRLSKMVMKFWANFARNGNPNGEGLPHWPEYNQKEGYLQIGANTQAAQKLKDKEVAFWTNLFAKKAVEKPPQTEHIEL

[1] = tested on: lipid glyceryl ester hydrolase activities of THP1 monocyte lysates
[2] = tested on: 31-32kDa enzyme in THP1 lysates; assay: Activity-based protein profiling with FP-biotin in THP1 lysate: 31-32kDa enzyme; assay type: biochemical, human
Summary of the method: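 THP1 monocyte lysate (1 mg/ml protein in 50 mM Tris-HCl, pH 7.4) was labelled with 2 μM FP-biotin for 1 h at room temperature. Irreversible inhibitors were preincubated for 30 min (37°C) before the probe. For the reversible inhibitor, lysate received inhibitor, then 0.2 μM FP-biotin for 7.5 min, short of full labelling. Reactions were stopped in reducing SDS loading buffer (95°C, 5 min), run on SDS-PAGE and blotted with avidin-HRP.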

THP1 macrophages = assay: PG-G and 2AG levels in LPS-primed THP1 macrophages stimulated with ionomycin; assay type: cell-based, human; conditions: oxon 1 μM, ionomycin 5 μM

chlorpyrifos oxon [CPO]
inhibition of recombinant MAGL (in words) (recombinant human MAGL): potently inhibit | amount of 2AG in culture medium relative to control group (THP1 foam cells; oxon 1 μM): 2.5 fold | amount of 2AG in culture medium relative to control group (THP1 foam cells; oxon 10 μM): 8.1 fold | inhibition of recombinant CES1 (in words) (recombinant human CES1): potently inhibit | inhibition of PGE2-G hydrolysis activity in THP1 cell lysate ([1]; oxon 1 μM): near complete inhibition | inhibition of hydrolysis of exogenous 2AG in THP1 lysate ([1]; oxon 1 μM, 2AG 10 μM): 49% | inhibition of 2AG hydrolysis activity in THP1 lysate ([1]; oxon 10 μM): 72% | knock down of 2AG hydrolysis activity in THP1 monocyte lysate ([1]; oxon 500 μM): 94% | concentration needed to reduce activity of the 31-32kDa enzyme toward FP-biotin [2]: > 10 µM | PGF2α-G, PGE2-G, and 2AG levels compared to vehicle-treated cells following ionomycin stimulation (THP1 macrophages): significantly elevated

— article PMC4065498 (Chemical research in toxicology, 2010)
